The source of these data is ChEMBL document CHEMBL1833966, “Synthesis and evaluation of quinazolin-4-ones as hypoxia-inducible factor-1α inhibitors” (Bioorg Med Chem Lett, 2011).

Active and inactive are the calls of the source. No cut-off for these calls is given here.

What is called IC50 is the point on the concentration scale where inhibition reaches its midpoint.

For the first experiment, the target named is T1, Hypoxia-inducible factor 1-alpha (Homo sapiens, UniProt Q16665). In words: Inhibition of hypoxia-induced HIF1alpha activation in human ME180 cells by HRE3-Bla-[…] reporter gene assay. In kind it is cell-based, ME-180. The conditions noted are these: me-180. In short, it runs like this:
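HRE-bla ME-180 reporter cells, 2500 per well, given compound by pin transfer (261-fold dilution), then held 17 h at 37 °C under 1% oxygen. LiveBLAzer B/G FRET β-lactamase substrate added, 2.5 h at room temperature; fluorescence read at 405 nm excitation, 460 and 530 nm emission. IC50 is the mean of three independent experiments.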
Target sequence in this assay (Q16665 whole entry): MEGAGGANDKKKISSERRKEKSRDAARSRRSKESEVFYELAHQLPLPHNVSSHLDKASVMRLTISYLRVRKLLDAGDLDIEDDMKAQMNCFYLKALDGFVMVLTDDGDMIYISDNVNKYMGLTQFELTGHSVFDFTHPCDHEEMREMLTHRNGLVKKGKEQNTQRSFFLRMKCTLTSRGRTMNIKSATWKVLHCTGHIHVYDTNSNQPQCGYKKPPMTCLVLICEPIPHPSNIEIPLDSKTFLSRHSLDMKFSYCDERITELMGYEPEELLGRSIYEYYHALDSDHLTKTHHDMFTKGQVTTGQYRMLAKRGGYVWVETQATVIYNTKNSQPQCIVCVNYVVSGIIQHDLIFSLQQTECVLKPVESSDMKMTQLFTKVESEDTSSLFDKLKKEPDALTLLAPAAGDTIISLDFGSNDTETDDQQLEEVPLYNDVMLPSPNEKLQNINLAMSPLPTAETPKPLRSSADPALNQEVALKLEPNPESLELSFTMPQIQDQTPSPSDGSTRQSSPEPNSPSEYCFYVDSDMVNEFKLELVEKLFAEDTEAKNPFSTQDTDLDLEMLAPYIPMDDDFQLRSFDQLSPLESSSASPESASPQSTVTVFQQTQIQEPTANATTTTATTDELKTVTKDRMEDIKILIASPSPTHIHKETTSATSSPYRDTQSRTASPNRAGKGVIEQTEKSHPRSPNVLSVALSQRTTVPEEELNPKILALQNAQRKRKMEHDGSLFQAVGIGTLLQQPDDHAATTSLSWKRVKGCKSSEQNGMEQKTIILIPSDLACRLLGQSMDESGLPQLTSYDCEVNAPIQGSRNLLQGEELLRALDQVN
On to `CCOc1ccccc1-n1c(CN2CCN(C(=O)c3ccco3)CC2)nc2ccc(I)cc2c1=O`, for which the IC50 entry is on record as “Not Active”. Take `CCOc1ccccc1-n1c(CN2CCN(C(=O)c3ccco3)CC2)nc2cccc(OC)c2c1=O`: the IC50 result is on record as “Not Active”. As to `CCOc1ccccc1-n1c(CN2CCN(C(=O)c3ccco3)CC2)nc2cc(OC)c(OC)cc2c1=O`, the IC50 result is reported as “Not Active”. `CCOc1ccccc1-n1c(CN2CCCCC2)nc2ccccc2c1=O`: the IC50 entry was “Not Active”. Still for that read-out and setting: in the case of `COc1ccc(-n2c(CN3CCNCC3)nc3ccccc3c2=O)cc1` it was “Not Active”; in that of `O=C(c1ccco1)N1CCN(Cc2nc3ccccc3c(=O)n2-c2ccccc2Cl)CC1`, “Not Active”; in that of `CC(C)(C)c1ccccc1-n1c(CN2CCN(C(=O)c3ccco3)CC2)nc2ccccc2c1=O`, “Not Active”. Still for that read-out and setting: in the case of `Cc1ccccc1-n1c(CN2CCN(C(=O)c3ccco3)CC2)nc2ccccc2c1=O` it was “Not Active”; in that of `O=C(c1ccco1)N1CCN(Cc2nc3ccccc3c(=O)n2-c2ccccc2C(F)(F)F)CC1`, “Not Active”. Still for that read-out and setting: to `O=C(c1ccco1)N1CCN(Cc2nc3ccccc3c(=O)n2-c2ccc(F)cc2)CC1` belongs “Not Active”. With `O=C(c1ccco1)N1CCN(Cc2nc3ccccc3c(=O)n2-c2ccccc2F)CC1`, the IC50 result is listed as “Not Active”. The same measure, in the same setting: to `O=C(c1ccco1)N1CCN(Cc2nc3ccccc3c(=O)n2-c2ccccc2)CC1` belongs “Not Active”.

With `O=C(c1ccco1)N1CCN(Cc2nc3ccccc3c(=O)n2-c2ccccc2OCc2ccccc2)CC1`, the IC50 result is reported as “Not Active”. For the molecule `O=C(c1ccco1)N1CCN(Cc2nc3ccccc3c(=O)n2-c2ccccc2Oc2ccccc2)CC1`, the IC50 entry was “Not Active”. As to `O=C(c1ccco1)N1CCN(Cc2nc3ccccc3c(=O)n2-c2ccccc2[N+](=O)[O-])CC1`, the IC50 result is reported as “Not Active”.

Staying with this experiment, now noted: read-out: IC50.
As to `CCOc1ccccc1-n1c(CN2CCN(C(=O)c3ccco3)CC2)nc2cccc(C)c2c1=O`, the 50% inhibitory concentration (IC50) worked out at 1.2 µM. Still for that read-out and setting: to `O=c1c2ccccc2nc(CN2CCNCC2)n1-c1ccccc1OCc1ccccc1` belongs 22.9 µM; to `CCOc1ccccc1-n1c(CN2CCN(C(=O)c3ccccc3)CC2)nc2ccccc2c1=O`, 1.7 µM. Same read-out and setting: in the case of `CCOC(=O)N1CCN(Cc2nc3ccccc3c(=O)n2-c2ccccc2OCC)CC1` it was 9.4 µM; in that of `CCOc1ccccc1-n1c(CN2CCNCC2)nc2ccccc2c1=O`, 0.09 µM. For the molecule `CCOc1ccccc1-n1c(CN2CCN(C)CC2)nc2ccccc2c1=O`, the IC50 worked out at 0.81 µM. Regarding `CCOc1ccccc1-n1c(CN2CCN(Cc3ccccc3)CC2)nc2ccccc2c1=O`, the IC50 was determined as 27.5 µM.

In the case of `CCOc1ccccc1-n1c(CN2CCCNCC2)nc2ccccc2c1=O`, the IC50 came out at 0.16 µM. Take `CCSc1ccccc1-n1c(CN2CCNCC2)nc2ccccc2c1=O`: the IC50 was found to be 3.5 µM. `CCOc1ccccc1-n1c(CC2CCN(C(=O)c3ccco3)CC2)nc2ccccc2c1=O`: the IC50 amounted to 27.6 µM. As to `CCOc1ccccc1-n1c(CN2CCN(C(=O)c3ccco3)CC2)nc2ccccc2c1=O`, the half-maximal inhibitory concentration (IC50) was 0.43 µM. Take `CCOc1ccccc1-n1c(CN2CCN(C(C)=O)CC2)nc2ccccc2c1=O`: the IC50 came to 0.47 µM. The same measure, in the same setting: in the case of `CC(C)COc1ccccc1-n1c(CN2CCNCC2)nc2ccccc2c1=O` it was 6.2 µM. Regarding `COc1ccc([N+](=O)[O-])cc1-n1c(CN2CCNCC2)nc2ccccc2c1=O`, the IC50 turned out to be 4.2 µM. `CCNc1ccccc1-n1c(CN2CCNCC2)nc2ccccc2c1=O`: the IC50 is 4.1 µM. For the molecule `COc1ccccc1-n1c(CN2CCN(C(=O)c3ccco3)CC2)nc2ccccc2c1=O`, the IC50 came out at 3.3 µM. Still for that read-out and setting: to `COc1ccc(C(F)(F)F)cc1-n1c(CN2CCNCC2)nc2ccccc2c1=O` belongs 0.2 µM; to `CCOc1ccccc1-n1c(CN2CCOCC2)nc2ccccc2c1=O`, 27.6 µM.

The next experiment relates to ME-180. Description: Inhibition of hypoxia-induced HIF1alpha protein accumulation in human HRE-bla-ME180 cells at 1 uM after 17 hrs by Western blot analysis. The class given is functional, cell-based.
Conditions: not given
Put shortly: (§1)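 HRE-bla ME-180 cells, 1 × 10^6 per well, cultured 6 h, then exposed 17 h to compound in DMSO at 1% oxygen; DMSO under normal atmosphere as negative control. Lysis on ice with protease inhibitor, centrifugation, 25 ug protein on 10% Tris-Glycine SDS-PAGE, PVDF transfer. Blotted with anti-HIF-1α (1:250), β-actin (1:5000) loading control, HRP secondary, luminol detection.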
A general note: Immunoblotting shows a protein as a band on a membrane.
On to `CCOc1ccccc1-n1c(CN2CCNCC2)nc2ccccc2c1=O`, for which the inhibition entry is “Active”. `CCOc1ccccc1-n1c(CN2CCOCC2)nc2ccccc2c1=O`: the inhibition result is “inactive”.

A further experiment addresses T1, Hypoxia-inducible factor 1-alpha. In words: Ratio of NCGC00056044 IC50 to compound IC50 for hypoxia-induced HIF1alpha activation in human ME180 cells by HRE3-Bla-[…] reporter gene assay. In kind it is cell-based. The conditions noted are these: ME-180. (Reporter assays use an easily measured gene product as a stand-in for the process of interest.)
Target sequence in this assay (Q16665 whole entry, looked up): as the sequence (Q16665 whole entry) above
Take `CCOc1ccccc1-n1c(CN2CCNCC2)nc2ccccc2c1=O`: the Ratio IC50 came to 5.

For another experiment, the system named is ME-180. Description: Inhibition of hypoxia-induced HIF1alpha protein accumulation in human HRE-bla-ME180 cells at 10 uM after 17 hrs by Western blot analysis. The class given is functional, cell-based.
Conditions: not given
Put shortly: as §1
As to `CCOc1ccccc1-n1c(CN2CCOCC2)nc2ccccc2c1=O`, the inhibition result is “Active”.
